# In publication PMC4206749 (Toxicological Research, 2014):
# Tests used:
# [1] = tested on: CHL cells (Chinese hamster lung fibroblast cell line); assay: In vitro chromosomal aberration assay; assay type: cell-based; settings: for Structural aberrations, Chromosome type, cse / Structural aberrations, Others / Gap / Numerical aberrations, PP + ER / Structural aberrations, Chromatid type, ctb / Structural aberrations, Chromatid type, cte / Structural aberrations, Chromosome type, csb: 200 cells
# CHL cells = assay: Cytotoxicity assay; assay type: cell-based, Chinese hamster; settings: 7.81 to 1,000 μg/ml, 24 hr treatments
# Summary of the method: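 MTT viability test. Cells were seeded at 1 × 10^4 per well overnight, then exposed 24 hr to test compound; CHL range 7.81 to 1,000 μg/ml. MTT was added at 0.5 mg/ml final for 4 hr at 37℃, followed by DMSO lysis and absorbance at 550 nm. Values are percent of untreated control, with triplicate samples in three independent experiments; IC50 was calculated for CHL.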
# [2] = tested on: L5178Y Tk^+/− mouse lymphoma cells; assay: Cytotoxicity assay; assay type: cell-based
# [3] = S9 (−), 24~0 hr continuous, 25 μg/ml
# [4] = S9 (−), 24~0 hr continuous, 50 μg/ml
smiles,measurement,setting,value
"Oc1ccc(-c2ccc3cc(O)ccc3c2)c(O)c1 [HS-1793, 4-(6-hydroxy-2-naphthyl)-1,3-benzenediol]","Structural aberrations, Chromosome type, cse","[1]; S9 (+), 6~18 hr, 100 μg/ml",0
same,"Structural aberrations, Others","[1]; S9 (+), 6~18 hr, 100 μg/ml",0
same,Growth index,"[1]; S9 (−), 6~18 hr, 6.25 μg/ml",98%
same,Total frequency (+) Gap,"[1]; S9 (−), 6~18 hr, 6.25 μg/ml",1.5%
same,Total frequency (−) Gap,"[1]; S9 (−), 6~18 hr, 6.25 μg/ml",1%
same,Gap,"[1]; S9 (−), 6~18 hr, 6.25 μg/ml",1
same,"Numerical aberrations, PP + ER","[1]; S9 (−), 6~18 hr, 6.25 μg/ml",0
same,"Structural aberrations, Chromatid type, ctb","[1]; S9 (−), 6~18 hr, 6.25 μg/ml",0
same,"Structural aberrations, Chromatid type, cte","[1]; S9 (−), 6~18 hr, 6.25 μg/ml",2
same,"Structural aberrations, Chromosome type, csb","[1]; S9 (−), 6~18 hr, 6.25 μg/ml",0
same,"Structural aberrations, Chromosome type, cse","[1]; S9 (−), 6~18 hr, 6.25 μg/ml",0
same,"Structural aberrations, Others","[1]; S9 (−), 6~18 hr, 6.25 μg/ml",0
same,Growth index,"[1]; S9 (−), 6~18 hr, 12.5 μg/ml",90%
same,Total frequency (+) Gap,"[1]; S9 (−), 6~18 hr, 12.5 μg/ml",2%
same,Total frequency (−) Gap,"[1]; S9 (−), 6~18 hr, 12.5 μg/ml",1%
same,Gap,"[1]; S9 (−), 6~18 hr, 12.5 μg/ml",2
same,"Numerical aberrations, PP + ER","[1]; S9 (−), 6~18 hr, 12.5 μg/ml",0
same,"Structural aberrations, Chromatid type, ctb","[1]; S9 (−), 6~18 hr, 12.5 μg/ml",1
same,"Structural aberrations, Chromatid type, cte","[1]; S9 (−), 6~18 hr, 12.5 μg/ml",1
same,"Structural aberrations, Chromosome type, csb","[1]; S9 (−), 6~18 hr, 12.5 μg/ml",0
same,"Structural aberrations, Chromosome type, cse","[1]; S9 (−), 6~18 hr, 12.5 μg/ml",0
same,"Structural aberrations, Others","[1]; S9 (−), 6~18 hr, 12.5 μg/ml",0
same,Growth index,"[1]; S9 (−), 6~18 hr, 25 μg/ml",84%
same,Total frequency (+) Gap,"[1]; S9 (−), 6~18 hr, 25 μg/ml",2%
same,Total frequency (−) Gap,"[1]; S9 (−), 6~18 hr, 25 μg/ml",1%
same,Gap,"[1]; S9 (−), 6~18 hr, 25 μg/ml",2
same,"Numerical aberrations, PP + ER","[1]; S9 (−), 6~18 hr, 25 μg/ml",0
same,"Structural aberrations, Chromatid type, ctb","[1]; S9 (−), 6~18 hr, 25 μg/ml",0
same,"Structural aberrations, Chromatid type, cte","[1]; S9 (−), 6~18 hr, 25 μg/ml",1
same,"Structural aberrations, Chromosome type, csb","[1]; S9 (−), 6~18 hr, 25 μg/ml",1
same,"Structural aberrations, Chromosome type, cse","[1]; S9 (−), 6~18 hr, 25 μg/ml",0
same,"Structural aberrations, Others","[1]; S9 (−), 6~18 hr, 25 μg/ml",0
same,Growth index,"[1]; S9 (−), 6~18 hr, 50 μg/ml",72%
same,Total frequency (+) Gap,"[1]; S9 (−), 6~18 hr, 50 μg/ml",1.5%
same,Total frequency (−) Gap,"[1]; S9 (−), 6~18 hr, 50 μg/ml",1%
same,Gap,"[1]; S9 (−), 6~18 hr, 50 μg/ml",1
same,"Numerical aberrations, PP + ER","[1]; S9 (−), 6~18 hr, 50 μg/ml",0
same,"Structural aberrations, Chromatid type, ctb","[1]; S9 (−), 6~18 hr, 50 μg/ml",1
same,"Structural aberrations, Chromatid type, cte","[1]; S9 (−), 6~18 hr, 50 μg/ml",1
same,"Structural aberrations, Chromosome type, csb","[1]; S9 (−), 6~18 hr, 50 μg/ml",0
same,"Structural aberrations, Chromosome type, cse","[1]; S9 (−), 6~18 hr, 50 μg/ml",0
same,"Structural aberrations, Others","[1]; S9 (−), 6~18 hr, 50 μg/ml",0
same,Growth index,"[1]; S9 (−), 6~18 hr, 100 μg/ml",65%
same,Total frequency (−) Gap,"[1]; S9 (−), 6~18 hr, 100 μg/ml",0.5%
same,Gap,"[1]; S9 (−), 6~18 hr, 100 μg/ml",2
same,"Structural aberrations, Chromatid type, ctb","[1]; S9 (−), 6~18 hr, 100 μg/ml",0
same,"Structural aberrations, Chromosome type, csb","[1]; S9 (−), 6~18 hr, 100 μg/ml",0
same,"Structural aberrations, Chromosome type, cse","[1]; S9 (−), 6~18 hr, 100 μg/ml",0
same,"Structural aberrations, Others","[1]; S9 (−), 6~18 hr, 100 μg/ml",0
same,Growth index,"[1]; S9 (−), 24~0 hr continuous, 6.25 μg/ml",93%
same,Growth index,"[1]; S9 (−), 24~0 hr continuous, 12.5 μg/ml",85%
same,Growth index,[1]; [3],79%
same,Gap,[1]; [3],1
same,"Numerical aberrations, PP + ER",[1]; [3],1
same,"Structural aberrations, Chromatid type, ctb",[1]; [3],0
same,"Structural aberrations, Chromatid type, cte",[1]; [3],1
same,"Structural aberrations, Chromosome type, csb",[1]; [3],0
same,"Structural aberrations, Chromosome type, cse",[1]; [3],0
same,"Structural aberrations, Others",[1]; [3],0
same,Growth index,[1]; [4],72%
same,Total frequency (+) Gap,[1]; [4],2%
same,Total frequency (−) Gap,[1]; [4],1.5%
same,"Structural aberrations, Chromatid type, ctb",[1]; [4],2
same,"Structural aberrations, Chromatid type, cte",[1]; [4],1
same,"Structural aberrations, Chromosome type, csb",[1]; [4],0
same,"Structural aberrations, Chromosome type, cse",[1]; [4],0
same,"Structural aberrations, Others",[1]; [4],0
same,Growth index,"[1]; S9 (−), 24~0 hr continuous, 100 μg/ml",58%
same,Incidence of structural or numerical chromosomal aberrations,"[1]; continuous treatment for 24 hr, 6.25, 12.5, 25, 50 and 100 μg/ml, absence of the S9 mix",did not induce a significant increase
same,Incidence of structural or numerical chromosomal aberrations,"[1]; short term treatment for 6 hr, 6.25, 12.5, 25, 50 and 100 μg/ml, presence or absence of the S9 mix",did not induce a significant increase
same,Cell viability (MTT),CHL cells,decreased in dose dependent manner
same,Cell viability (MTT),[2]; 62.5 μg/ml for 4 hr,no reduction of viable cell numbers > 70%
same,Cell viability (dose-range study),[2]; 24 hr treatments,decreased in dose dependent manner
